IC50 data for nine molecules are collected here from ChEMBL document CHEMBL4138067, “Design, synthesis and cytotoxicity of bengamide analogues and their epimers” (Medchemcomm, 2017).

SMILES strings stand for the structures.

Format in all cases: functional
One assay deals with HL-60. Nature of the assay: Cytotoxicity in human HL60 cells assessed as reduction in cell growth incubated for 72 hrs by neutral red staining based colorimetry. The following applies: HL-60, 72 h. The method in brief: (§1)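 Cells grown in D-MEM with 10% fetal calf serum, 2 mM L-glutamine, penicillin G, streptomycin and gentamicin, seeded at 3 × 10^3 cells per mL. Compound stocks in DMSO/H2O (1/9). Exposure 72 h at 37 °C in air/CO2 (95:5). Living cells stained with neutral red, optical density read at 540 nm. Run in triplicate. IC50 taken as concentration inhibiting growth to 50% of untreated control.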

Another assay relates to HepG2. In words: Cytotoxicity in human HepG2 cells assessed as reduction in cell growth incubated for 72 hrs by neutral red staining based colorimetry. As to conditions: HepG2, 72 h. The method in brief:
as §1

The next assay deals with MCF7. In words: Cytotoxicity in human MCF7 cells assessed as reduction in cell growth incubated for 72 hrs by neutral red staining based colorimetry. The following applies: MCF7, 72 h. Summed up:
as §1

The test system of another assay is HeLa. Nature of the assay: Cytotoxicity in human HeLa cells assessed as reduction in cell growth incubated for 72 hrs by neutral red staining based colorimetry. The method in brief: as §1
Another assay concerns Lu1. In words: Cytotoxicity in human Lu1 cells assessed as reduction in cell growth incubated for 72 hrs by neutral red staining based colorimetry. As to conditions: Lu1, 72 h. The method in brief: as §1
Another assay relates to KB. Nature of the assay: Cytotoxicity in human KB cells assessed as reduction in cell growth incubated for 72 hrs by neutral red staining based colorimetry. The method in brief:
as §1

By IC50 is commonly meant the concentration at which inhibition is half-maximal.

With `CO[C@@H](C(=O)N[C@H]1CC[C@@H](O)CNC1=O)[C@H](O)[C@@H](O)[C@H](O)/C=C/C(C)(C)C`, the IC50 with HL-60 is > 150 µM; with HepG2, > 150 µM; in the assay on MCF7 it was 23.4 µM; with HeLa, > 150 µM; in the assay with Lu1 it was 23.4 µM; in the assay with KB, 62.6 µM.

For the molecule `CO[C@@H](C(=O)N[C@@H]1CCCCNC1=O)[C@H](O)[C@@H](O)[C@H](O)/C=C/C(C)(C)C`, the IC50 was found to be 5.3 µM in the assay with HL-60; 1.1 µM in the assay with HepG2; 0.2 µM with MCF7; 2.1 µM with HeLa; 0.5 µM in the assay on Lu1; 1.1 µM in the assay on KB.

On to `CO[C@@H](C(=O)N[C@@H]1CC[C@@H](O)CNC1=O)[C@H](O)[C@@H](O)[C@H](O)/C=C/C(C)(C)C`, for which the concentration for half-maximal inhibition (IC50) stood at 12.1 µM in the assay on HL-60; 21.3 µM in the assay with HepG2; 165 µM with MCF7; 15.4 µM in the assay with HeLa; 17.2 µM in the assay on Lu1; 5.1 µM with KB.

For the molecule `CO[C@@H](C(=O)N[C@H]1CCCCNC1=O)[C@H](O)[C@@H](O)[C@H](O)/C=C/C(C)(C)C`, the IC50 in the assay on HL-60 turned out to be 83.3 µM; in the assay on HepG2 it was 21.1 µM; with MCF7 it was 1.3 µM; in the assay with HeLa, 60.7 µM; with Lu1 it was 4.3 µM; with KB it was 21 µM.

Take `CO[C@@H](C(=O)N[C@@H]1CC[C@H](O)CNC1=O)[C@H](O)[C@@H](O)[C@H](O)/C=C/C(C)(C)C`: the IC50 with HL-60 was > 150 µM; in the assay with HepG2 it was 138 µM; with MCF7 it was 80.4 µM; with HeLa, > 150 µM; with Lu1, 36.3 µM; in the assay with KB it was 23.7 µM.

Turning to `CO[C@@H](C(=O)N[C@@H]1CCCCNC1=O)[C@@H]1OC(C)(C)O[C@H](/C=C/C(C)(C)C)[C@@H]1O`, the half-maximal inhibitory concentration (IC50) in the assay with HL-60, with HepG2, with MCF7, in the assay on HeLa, in the assay on Lu1 and in the assay on KB was > 150 µM in each case.

In the case of `CO[C@@H](C(=O)N[C@H]1CC[C@H](O)CNC1=O)[C@H](O)[C@@H](O)[C@H](O)/C=C/C(C)(C)C`, the IC50 in the assay with HL-60 is > 150 µM; in the assay on HepG2, 103 µM; in the assay with MCF7, 144 µM; in the assay with HeLa, > 150 µM; with Lu1, 10 µM; in the assay on KB it was 19.8 µM.

Regarding `CO[C@@H](C(=O)N[C@H]1CCCCNC1=O)[C@@H]1OC(C)(C)O[C@H](/C=C/C(C)(C)C)[C@@H]1O`, the IC50 in the assay on HL-60, in the assay on HepG2, with MCF7, in the assay with HeLa, with Lu1 and in the assay with KB was > 150 µM each time.

For `Cc1c2ccncc2c(C)c2c1[nH]c1ccccc12` [ELLIPTECINE], the IC50 with HL-60 came out at 2 µM; in the assay on MCF7 it was 2.4 µM; in the assay with HeLa, 1.6 µM; in the assay with Lu1, 1.6 µM; in the assay with KB, 1.2 µM.
